Assay outcomes (PubChem BioAssay)
Cl transport mod: KCC2 cotransporter modulators, thallium flux, primary screen, cell-based, HEK293 KCC2, FluoZin-2 fluorescence, MLSMR; KCC2 cells, thallium flux FluoZin-2 fluorescence; B-score of Tl+ flux slope (higher = more flux/activation; lower = inhibition) at 10 µM; 190,000 compounds, 2.2% hits; AID 1456, 2008;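 active = thallium flux slope and its plate-corrected score both differing from the plate sample mean at a set confidence after two filtering rounds, in either direction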;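 note: slope of fluorescence scaled to starting intensity during 10 to 20 s after thallium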
STAT1 blocker: STAT1 signaling inhibitors, primary screen, cell-based, HTS, luciferase reporter; NIH 3T3 STAT1-luciferase reporter, IFN-gamma, luminescence; inhibition, % at 5.5 µM; 200,000 compounds, 0.35% hits;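 active = inhibition above a set limit, the mean inhibition across all tested compounds plus 3 SD, cut at about 34% in these data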
HSV replic up: enhancers of HSV replication in host cells, fold increase, host cell viability | HSV replication augmentation in cells | maximum fold increase | 220,000 compounds, 0.005% hits | AID 1956, 2009; in the data active = maximum fold increase above about 1.5; inconclusive = no clear call, values can overlap the other calls; tested in PC3 cells
STAT1 act: STAT1 signaling activators, primary screen, cell-based, HTS, luciferase reporter; NIH 3T3 STAT1-luciferase reporter, IFN-gamma, luminescence; 100% = IFN-gamma alone, no compound; activation (% of control), % at 5.5 µM; 200,000 compounds, 2.6% hits; AID 932, 2007;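 active = activation above the screen-wide mean activation plus 3 SD, cut at about 130% in these data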
STAT3 inh: IL-6 driven STAT3 reporter inhibitors, primary screen, U3A cells, luciferase, luminescence, MLSCN library; 190,000 compounds, 0.89% hits; IL-6 STAT3-luciferase reporter; host cell line lacks STAT1; inhibition, % at 5.5 µM;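 active = inhibition above the mean inhibition across all screened compounds plus 3 SD, cut at about 44% in these data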
STAT3 act: IL-6 driven STAT3 reporter potentiators, primary screen, U3A cells, luciferase, luminescence, MLSCN library; IL-6 STAT3-luciferase reporter; 100% = signal with IL-6 EC80 alone; AID 871, 2007; 190,000 compounds, 0.91% hits; activation (% of control), % at 5.6 µM;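 active = activation above the screen-wide mean of compound activation plus 3 SD, cut at about 130% in these data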
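Test system: STAT3-luciferase reporter U3A cells; Detection: reporter luminescence signal; Times: 1 h compound pre-exposure, 6 h IL-6 stimulation, 37 °C; Benchmarks: IL-6-only high control; Also added: IL-6 stimulus at 33 ng/mL final.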
KCC2 sec1: KCC2 modulators in sodium-free buffer, confirmation, cell-based, HEK293 KCC2, thallium flux, secondary assay | shares compounds with Cl transport mod | FluoZin2 fluorescence; stronger effect = higher value | normalised thallium flux (F/F0 slope) at 10 µM | 3,700 compounds, 15% hits | AID 1713, 2009;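 active = thallium flux slope above the same plate's solvent-only control mean plus 3 SD; inconclusive = the two replicate wells disagree; inactive = no significant difference from solvent-only control wells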
KCC2 bumet counter: thallium flux persisting under bumetanide in KCC2 cells, confirmation, counter-screen for KCC2 modulator project, cell-based, HEK293 KCC2, FluoZin2, secondary assay 3. shares compounds with Cl transport mod. HEK293-KCC2 + bumetanide/ouabain; stronger effect = higher value. normalized thallium flux at 10 µM. 3,700 compounds, 49% hits. AID 1714, 2009;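 active = thallium entry rate above the same plate's blocked-transporter control wells by more than 3 SD; inconclusive = the two repeat wells disagree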;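 note: raw slope of fluorescence over initial fluorescence between 10 and 20 s after thallium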
KCC2 sec2: KCC2 modulators without ouabain present, confirmation, cell-based, HEK293 KCC2, thallium flux, FluoZin2, secondary assay 2. normalized thallium flux at 10 µM. 3,700 compounds, 23% hits. thallium flux FluoZin2 fluorescence; actives lie on both sides; F/F0 rise rate, 10–20 s post-thallium. shares compounds with Cl transport mod. AID 1715, 2009;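 active = thallium flux slope more than 3 SD above or below the plate's solvent-only control mean, mostly below; inconclusive = the two repeat wells disagreed; inactive = no significant shift from solvent-only controls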
HEK293 Tl flux: thallium flux modulation in parental HEK cells, confirmation, counter-screen for KCC2 modulator project, cell-based, counterscreen 1; shares compounds with Cl transport mod; HEK293 parental cells, thallium flux FluoZin2, ouabain; baseline-ratio fluorescence slope, 10–20 s after thallium; thallium flux rate (normalised fluorescence) at 10 µM; 3,700 compounds, 46% hits;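 active = thallium flux rate significantly above the same plate's solvent-only control wells, beyond their mean plus 3 SD; inconclusive = the two replicate wells gave conflicting results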
KCC2 ouabain: KCC2 inhibitors and activators, ouabain retest, confirmation, HEK-KCC2 cells; shares compounds with Cl transport mod; 3,700 compounds, 48% hits; raw Tl+ flux slope (below DMSO = inhibition, above = activation) at 10 µM; HEK293-KCC2, thallium flux FluoZin2 fluorescence; bidirectional: low = inhibitor, high = activator; AID 1717, 2009;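 active = thallium flux slope beyond 3 SD from same-plate DMSO control mean in most replicates, usually higher, sometimes lower; inconclusive = repeat tests gave conflicting results; inactive = no significant difference from controls in most replicates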;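 note: slope of initial-normalized fluorescence between seconds 10 and 20 after thallium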
HEK293 Tl flux2: native HEK Tl+ uptake effects, second counter-screen – HEK cells, counterscreen 2, counter-screen for KCC2 modulator project, confirmation; shares compounds with Cl transport mod; HEK293 parental, thallium flux FluoZin-2 fluorescence slope; thallium flux slope at 10 µM; 3,700 compounds, 33% hits;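 active = thallium flux slope above the same plate's solvent-control mean plus 3 SD in both duplicate wells; inconclusive = duplicate wells that disagreed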;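 note: run without ouabain in cells lacking the KCC2 cotransporter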
Hits are given with their value; n = inactive; u = inconclusive; x = no result shown. A selection: hits, their analogues and other compounds. The true share with any hit is near 5.5%.

SMILES	Cl transport mod	STAT1 blocker	HSV replic up	STAT1 act	STAT3 inh	STAT3 act	KCC2 sec1	KCC2 bumet counter	KCC2 sec2	HEK293 Tl flux	KCC2 ouabain	HEK293 Tl flux2
COc1cccc(C2c3c(oc4ccc(F)cc4c3=O)C(=O)N2CCCN2CCOCC2)c1 (centres undefined)	11.1	n	x	n	n	n	n	0.0107	n	0.0133	u	0.0135
Cc1nn(-c2cccc(Cl)c2)nc1C(=O)O	n	n	n	n	n	n	x	x	x	x	x	x
Cc1ccc(-c2cc(C(=O)OCn3nnc4ccccc4c3=O)c3ccccc3n2)cc1	n	n	n	n	n	n	x	x	x	x	x	x
CCc1ccc2oc(-c3cc(N)ccc3O)nc2c1	x	n	n	n	n	n	x	x	x	x	x	x
CC(=O)Oc1ccc(C(=O)Nc2nnc(C)s2)cc1	2.4	n	n	n	n	n	n	n	n	n	n	u
CC(C)NC(=S)N=Nc1c(O)[nH]c2ccc(C(C)C)cc12	4.05	n	n	n	n	n	n	0.0129	n	0.0149	u	0.014
COc1ccc(/C=N/OCC(=O)N=Nc2c(O)[nH]c3ccc(Br)cc23)cc1OC	n	n	n	n	n	n	x	x	x	x	x	x
O=C(Nc1cccc(-c2nc3ccccc3s2)c1)C1=COCCO1	n	n	n	n	n	n	x	x	x	x	x	x
C=CCNC(=S)N/N=C(\C)c1cccc(NC(C)=O)c1	n	n	n	n	n	n	x	x	x	x	x	x
CCOC(=O)CC1Sc2ccccc2NC1=S (centres undefined)	6.93	x	n	x	x	x	n	0.0239	n	u	0.0306	u
Cc1cc(C)c2c(-n3cccc3)c(C(=O)NNS(=O)(=O)c3ccc(Cl)cc3)sc2n1	x	n	n	n	n	n	x	x	x	x	x	x
Nc1nc2nc(-c3ccccc3)cc(=O)n2[nH]1	n	n	n	n	n	n	x	x	x	x	x	x
CC(NC(=S)NCCc1ccccc1)C(c1cccs1)N1CCN(C)CC1 (centres undefined)	n	n	n	n	n	n	x	x	x	x	x	x
Cc1ccc(S(=O)(=O)N(C)Cc2ccc(C(=O)N/N=C3\CC(=O)CC(C)(C)C3)cc2)cc1	n	n	n	n	n	n	x	x	x	x	x	x
COc1ccccc1NC(=S)N(CCCN1CCOCC1)Cc1cccs1	n	n	n	n	n	n	x	x	x	x	x	x
